In series [1] the test system is 1205 Lu melanoma cells (metastatic). Nature of the series: MTS cell viability assay, 1205 Lu. Conditions: Homo sapiens, 24 h, read-out: IC50, cell viability (MTS). Type of series: cell-based.
Series [2] relates to melanoma cells. Nature of the series: MTS cell viability assay, melanoma cells. Conditions: Homo sapiens, read-out: average IC50 for killing melanoma cells. It is filed as cell-based.
Series [3] has as its system FF2441 human fibroblast cells. The series can be described thus: MTS cell viability assay, FF2441. It is filed as cell-based. Conditions: read-out: IC50, cell viability (MTS).
Series [4] in a line: Survival and body weight of mice, daily i.p. injection for seven days. Conditions: 0.127 µmoles i.p. daily, 7 days of treatment, n = 3. It is filed as in vivo. A digest of the protocol: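 Mice received test compound intraperitoneally once daily for seven days at 0.032–0.064, 0.127 or 0.127–0.254 µmoles depending on agent, n = 3 per group. Survival and body-weight change were recorded.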

Series [5] has as its system cultured cells. Conditions: cited from earlier work.
For series [6] the following is noted: doses of 200 mg per day, cited from earlier work.
The test system of series [7] is UACC903 melanoma cells (metastatic). Nature of the series: MTS cell viability assay, UACC 903. Type of series: cell-based. Conditions: Homo sapiens, read-out: IC50, cell viability (MTS).
The test system of series [8] is FOM103 normal human melanocytes. The series can be described thus: MTS cell viability assay, FOM103. Conditions: Melanocyte, read-out: IC50, cell viability (MTS). Type of series: cell-based.
Series [9] relates to COX-2 expression in 1205 Lu and UACC 903 cells. The series can be described thus: Western blot of COX-2 / COX-1 expression after MAP kinase pathway inhibitors. It is filed as cell-based, human. Put shortly: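 Melanoma cells (1.5×10^6/100 mm dish) were treated 48 h after plating for 6–72 h with a B-Raf inhibitor (0.2–20 µmol/L) or a MEK inhibitor (2.5–50 µmol/L). Separately, cells were nucleofected with 100 pmoles siRNA against V600E B-Raf, MEK1, MEK2, ERK1 or ERK2, with lysates taken at day 4 or 6. Blots were probed for COX-1 and COX-2 and detected by enhanced chemiluminescence.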

Series [10] relates to sporadic melanomas with mutant V600EB-Raf. Conditions: melanoma patients; cited from earlier work.

Data on 3 compounds can be found in publication PMC3546139 (Molecular cancer therapeutics, 2012).

Read-outs that look alike come from different tables or passages of the source.

On to `Cc1ccc(-c2cc(C(F)(F)F)nn2-c2ccc(S(N)(=O)=O)cc2)cc1` [Celecoxib, 4-[5-(4-methylphenyl)-3-(trifluoromethyl)-1H-pyrazol-1-yl]benze nesulfonamide], for which the IC50 was more than 100 µM in series [1]; 55.6 µM in series [2]; more than 100 µM in [3] (FF2441, 24 h); more than 100 µM in [3] (FF2441, 48 h); more than 100 µM in [7] (UACC-903, 24 h); more than 100 µM in series [7] (UACC-903, 48 h). In addition, the IC50 in series [8] (48 h) was more than 100 µM; in [8] (72 h) it was 68 ± 1.2 µM; in series [8] it was more than 100 µM. Further, in [4], the animal mortality entry is given as “death of all animals”. In addition, in series [5], the “concentrations required to induce apoptosis of cultured cells” value is 25 to 100 µmol/L. For the same compound, the “concentrations required to trigger apoptosis in cultured cells” value in series [5] was 25 to 100 µmol/L. The “side effects associated with clinical use” value is reported as “cardiovascular side effects” in series [6] (ref 15, 16) and “cardiovascular side-effects” in [6] (ref 33).
As for `CCCS(=O)(=O)Nc1ccc(F)c(C(=O)c2c[nH]c3ncc(-c4ccc(Cl)cc4)cc23)c1F` [PLX-4032], the values for the COX-2 protein expression result in series [9] (1205 Lu cells) and in series [9] (UACC 903 cells) were “decreased COX-2 protein expression beginning after 12 h of treatment” and “significant decrease was seen from 24 h of treatment”, respectively. Further, the COX-1 expression entry in [9] (either cell line (1205 Lu, UACC 903)) is “no changes were observed in COX-1 expression”. Also, in series [10], the response rates entry is “up to 80%”.
For the compound `N#CC(=C(/N)Sc1ccccc1N)/C(C#N)=C(/N)Sc1ccccc1N` [U0126], the “levels of COX-2 protein and COX-1” value in series [9] (1205 Lu and UACC 903 cell lines) is “reduced levels of COX-2 protein without affecting COX-1”.
